Screening results from PubChem BioAssay.
Sampled rows, rich in hits. Any-hit rate of the full collection: about 3.2%.
DENV2 CPE rescue – inhibitors of DENV2 cytopathic effect, primary screen, cell-based, plate reader, single concentration; DENV2-infected cells, cytopathic effect rescue; 350,000 tested, 1.7% active; CPE inhibition, % at 9.99 µM; AID 651640, 2012; in the data active = CPE inhibition above about 20%, passing the limit was not always enough; tested in BHK-21 cells;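 note: 0% = median of neutral control wells and 100% = median of positive control wells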
PfHsp90 set2 – growth inhibition of PfHsp90-expressing yeast, primary screen, antimalarial PfHsp90 inhibitor project, S. cerevisiae, BacTiter-Glo luminescence, single point, set 2 | BacTiter-Glo ATP, 48 h; yeast lacking PDR1 and PDR3 efflux regulators | inhibition, % at 9.4 µM | 310,000 tested, 0.32% active | AID 504621, 2011;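 active = every replicate shows inhibition above about 80%, whatever the replicate mean, limit read from the data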;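 note: 0% = DMSO neutral controls and 100% = 20 µM radicicol positive controls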
Ecoli rRNA inh – reduced GFP signal of wild-type E. coli, primary screen, bacterial rRNA inhibitor project, GFP/RFP fluorescence, OD600, single point | E. coli WT GFP vs humanized-ribosome RFP mutants, 24 h; active compounds read low; DMSO median 0, no signal -100 | GFP signal change (wild-type ribosome), % (no concentration beside the values) | AID 720706, 2013 | 350,000 tested, 1.6% active;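 active = significant combined selectivity score with lowered wild-type GFP, culture density cut under 30%, mutant RFP and density less affected; inactive = any of these conditions unmet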
Cneo AK release – Cryptococcus neoformans cell lysis inducers, primary screen, AK release luminescence, single concentration. C. neoformans lysis, adenylate kinase release luminescence, 4 h; normalised: neutral wells 0, clomiphene wells 100. lysis activity, % at 15 µM. 360,000 tested, 0.2% active;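 active = mean lysis activity across replicates of at least 80%, whatever share of replicates individually reach that level; inactive = mean lysis activity below 80%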
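Test system: log-phase Cryptococcus neoformans yeast cells; Quantity: yeast cell density of 5 × 10^6 cells/mL; Buffer or medium: YPD; Doses: single compound concentration per well; Timing: 4 h at 37 °C static, read 1 h later; Measured by: AK luminescence; Read-out basis: lysis from increased AK signal; Control set: Clomiphene as positive control.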
MLL AF4-AF9 inh – inhibitors of AF4 peptide binding to AF9, primary screen, biochemical, AlphaScreen, biotin-AF4 peptide, FLAG-AF9, single point. Protein AF-9 (Homo sapiens), P42568. inhibition, % at 10 µM. 350,000 tested, 0.47% active;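 active = every replicate reaching a set inhibition limit, whatever the replicate mean, cut at about 25% in these data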;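 note: 0% = plate neutral control median and 100% = total signal loss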
Target sequence (P42568 whole entry, looked up): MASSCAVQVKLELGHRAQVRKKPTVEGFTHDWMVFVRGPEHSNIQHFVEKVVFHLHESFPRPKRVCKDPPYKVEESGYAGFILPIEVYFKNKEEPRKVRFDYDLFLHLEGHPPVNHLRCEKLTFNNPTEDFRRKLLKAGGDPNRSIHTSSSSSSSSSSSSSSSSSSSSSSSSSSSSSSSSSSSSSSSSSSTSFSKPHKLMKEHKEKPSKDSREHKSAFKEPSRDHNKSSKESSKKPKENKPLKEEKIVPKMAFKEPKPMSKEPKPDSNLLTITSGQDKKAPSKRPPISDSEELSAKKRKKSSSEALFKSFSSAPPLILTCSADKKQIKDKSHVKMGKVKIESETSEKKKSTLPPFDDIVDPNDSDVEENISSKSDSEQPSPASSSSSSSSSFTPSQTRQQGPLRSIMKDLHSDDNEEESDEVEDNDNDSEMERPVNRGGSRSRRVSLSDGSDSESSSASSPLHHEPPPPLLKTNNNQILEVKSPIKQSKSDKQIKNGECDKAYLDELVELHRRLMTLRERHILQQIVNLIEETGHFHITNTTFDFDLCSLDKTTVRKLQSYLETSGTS
S100A4 MyoIIA – inhibitors of S100A4-myosin IIA peptide binding, primary screen, biochemical, fluorescence polarization, TAMRA-MyoIIA peptide; Protein S100-A4 (Homo sapiens), P26447; inhibition, % at 10.7 µM; 360,000 tested, 0.14% active; AID 652163, 2013;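 active = mean inhibition of at least 70% across replicates, with every replicate also reaching that level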
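incubation = readout 5 min after mixing, signal stable up to 60 min | system = S100A4 monomer protein | buffer or medium = HEPES pH 7.2 with CaCl2, KCl, NaCl, DTT, Triton | benchmarks = neutral control DMSO, positive control TFP | also added = fluorescent myosin IIA peptide, 5 nM | compound dosing = one concentration per compound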
An asterisk follows results filed as active; nt = not tested or not shown.

SMILES | DENV2 CPE rescue | PfHsp90 set2 | Ecoli rRNA inh | Cneo AK release | MLL AF4-AF9 inh | S100A4 MyoIIA
O=C(NCc1ccccc1)[C@H]1[C@H](CO)[C@H]2Cn3c(ccc(-c4cccc(F)c4)c3=O)[C@@H]1N2 | 7 | nt | 1 | -1 | 0 | 4
O=C(CCCN1C(=O)/C(=C\c2cccs2)SC1=S)Nc1cccnc1 | 30* | -3 | -1 | 2 | 2 | 2
Cc1ccc(CN(C)c2ccc(S(=O)(=O)N3CCCC3)cn2)cc1 | 25* | -14 | -2 | 3 | 0 | -1
COc1ccc(CN(C)C[C@H]2OCCCC[C@@H](C)Oc3ccc(NS(=O)(=O)c4ccccc4)cc3C(=O)N([C@@H](C)CO)C[C@H]2C)cc1 | 34* | nt | 1 | 1 | 2 | 9
O=C(C[C@H]1CC[C@H]2NC[C@H](O)COC[C@@H]2O1)NCCc1ccccc1 | 36* | nt | 1 | -1 | -1 | -7
CC(=Cc1ccccc1)C=C1SC(=S)N(CCCC(=O)Nc2ccc(C(=O)O)cc2)C1=O | 8 | nt | -23* | -3 | 13 | 7
Cc1noc(C)c1NC(=O)N[C@H]1C=C[C@H](CC(=O)Nc2ccccc2)O[C@H]1CO | 1 | nt | 2 | -1 | 0 | -11
C[C@@H]1CN([C@H](C)CO)S(=O)(=O)c2ccc(-c3ccncc3)cc2O[C@@H]1CN(C)C(=O)C1CCC1 | nt | nt | -2 | nt | nt | nt
COc1ccc(CN(C)C[C@H]2Oc3ccc(NC(=O)C4CCCCC4)cc3C(=O)N([C@@H](C)CO)C[C@H]2C)cc1 | 25* | nt | 2 | -10 | -1 | 1
O=[N+]([O-])c1ccc(C=Nc2ccc(Cl)c([N+](=O)[O-])c2)s1 | 1 | 106* | -3 | nt | -1 | -9
CO[C@H]1CN(C)C(=O)c2cc(NC(=O)Nc3cc(F)ccc3F)ccc2OC[C@@H](C)N(C(=O)c2ccccn2)C[C@@H]1C | nt | nt | 2 | nt | nt | nt
Cc1ccccc1-c1ccc2c(c1)O[C@@H](CN(C)C(=O)C1CC1)[C@H](C)CN([C@@H](C)CO)S2(=O)=O | 2 | nt | -8 | 2 | 1 | 1
COCCNC(=O)C[C@H]1CC[C@H]2[C@@H](COc3ccc(NC(=O)C4CCOCC4)cc3C(=O)N2C)O1 | -6 | nt | 0 | -3 | -1 | 5
O=C1c2cccc(NCCCNCCO)c2C(=O)c2cccc(NCCCNCCO)c21 | -3 | 36 | -40 | nt | 32* | -32
COc1ccc2c3c(n(C)c2c1)[C@@H](CO)NCC31CN(C(=O)c2ccc(F)cc2)C1 | nt | nt | 1 | nt | nt | nt
Cc1ccccc1-c1cnc2c(c1)C(=O)N([C@H](C)CO)C[C@@H](C)[C@@H](CN(C)C(=O)c1cccnc1)O2 | -7 | nt | 3 | -6 | -1 | -7
CN1C(=O)[C@@](O)(c2cn(C)c3ccccc23)c2ccccc21 | -7 | nt | 4 | nt | nt | 3
C[C@@H]1CN([C@H](C)CO)C(=O)c2cc(NC(=O)Nc3ccccc3)ccc2O[C@@H](C)CCCCO[C@H]1CN(C)S(=O)(=O)c1ccc(Cl)cc1 | 4 | nt | 0 | -1 | 0 | 8
COc1ccc(-c2ccc([C@H]3[C@@H](CO)N4CCCCN(S(=O)(=O)c5cccs5)C[C@H]34)cc2)cc1 | 26* | nt | -45 | 0 | -2 | 2
COc1ccc(NC(=O)Nc2ccc3c(c2)C(=O)N([C@@H](C)CO)C[C@@H](C)[C@H](CN(C)S(=O)(=O)c2ccc(OC)cc2)O3)cc1 | 28* | nt | -7 | -1 | 4 | 6
CCC(=O)N1CCCCN2[C@H](CO)[C@@H](c3ccc(-c4ccc(F)cc4)cc3)[C@H]2C1 | 31* | nt | 5 | 1 | 3 | -30
CC1CCCCC1NC(=O)/C(C#N)=C/c1ccccc1F (configuration not stated) | 2 | 121* | -27 | -5 | 3 | -1
O=S(=O)(Cc1ccccc1)N1CC2(C1)[C@H](c1ccccc1)[C@@H](CO)N2CC1CCOCC1 | 27* | nt | -3 | nt | -2 | 0
O=C(O)c1ccc(/C=C2\SC(=S)N(NC(=O)c3ccccc3[N+](=O)[O-])C2=O)cc1 | 5 | 1 | 4 | -1 | -3 | -16
